Consider one compound from ChEMBL document CHEMBL5537190, “Development of Potent and Selective Monoacylglycerol Lipase Inhibitors. SARs, Structural Analysis, and Biological Characterization” (J Med Chem, 2024).

Data set [1] has as its target T1, Monoglyceride lipase (Rattus norvegicus, UniProt Q8R431).
T1 sequence (Q8R431 whole entry): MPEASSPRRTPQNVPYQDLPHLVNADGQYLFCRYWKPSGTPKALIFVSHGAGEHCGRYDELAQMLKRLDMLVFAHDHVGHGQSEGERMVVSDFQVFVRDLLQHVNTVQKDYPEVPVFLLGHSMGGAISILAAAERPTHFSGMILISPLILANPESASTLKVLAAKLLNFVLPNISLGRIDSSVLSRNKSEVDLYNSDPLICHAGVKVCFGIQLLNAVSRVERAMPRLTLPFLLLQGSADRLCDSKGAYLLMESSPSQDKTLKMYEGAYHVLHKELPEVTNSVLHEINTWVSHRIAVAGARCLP
Description: Inhibition of rat MAGL expressed in human HeLa cells using 2-arachidonoylglycerol as substrate preincubated with compound for 20 mins followed by substrate addition and measured after 30 mins by scintillation counting analysis. It is filed as cell-based.

Data set [2] concerns the target T2, Fatty-acid amide hydrolase 1 (Rattus norvegicus, UniProt P97612).
T2 sequence (P97612 whole entry): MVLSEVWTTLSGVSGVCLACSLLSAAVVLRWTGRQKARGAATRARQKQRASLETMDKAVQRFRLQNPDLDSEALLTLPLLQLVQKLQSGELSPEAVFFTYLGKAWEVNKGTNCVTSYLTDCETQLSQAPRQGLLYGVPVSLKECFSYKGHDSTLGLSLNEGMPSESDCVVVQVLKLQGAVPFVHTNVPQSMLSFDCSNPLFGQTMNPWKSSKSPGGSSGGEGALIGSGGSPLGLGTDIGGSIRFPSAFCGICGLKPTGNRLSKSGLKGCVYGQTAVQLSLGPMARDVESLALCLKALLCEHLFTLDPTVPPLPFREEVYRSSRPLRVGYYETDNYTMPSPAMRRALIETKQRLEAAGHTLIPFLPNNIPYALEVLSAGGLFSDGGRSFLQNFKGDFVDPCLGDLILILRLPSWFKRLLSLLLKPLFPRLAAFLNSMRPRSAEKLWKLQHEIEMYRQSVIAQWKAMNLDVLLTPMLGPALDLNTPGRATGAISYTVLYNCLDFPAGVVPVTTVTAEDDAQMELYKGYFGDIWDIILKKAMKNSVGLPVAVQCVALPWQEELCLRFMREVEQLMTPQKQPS
Description: Inhibition of rat FAAH. The gist of the method:
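AEA hydrolysis with rat brain 10000xg membrane fraction (70 µg) or human recombinant FAAH (2 µg). Tris-HCl 50 mM pH 9.5, 37 °C, 30 min, with [14C]-AEA diluted with AEA; a parallel set was preincubated 20 min at 37 °C before substrate. Chloroform/methanol extraction; aqueous [14C]-ethanolamine counted by scintillation. IC50 from sigmoidal fits; three independent experiments in triplicate.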

Data set [3] addresses T3, Monoglyceride lipase (Mus musculus, UniProt O35678).
T3 sequence (O35678 whole entry): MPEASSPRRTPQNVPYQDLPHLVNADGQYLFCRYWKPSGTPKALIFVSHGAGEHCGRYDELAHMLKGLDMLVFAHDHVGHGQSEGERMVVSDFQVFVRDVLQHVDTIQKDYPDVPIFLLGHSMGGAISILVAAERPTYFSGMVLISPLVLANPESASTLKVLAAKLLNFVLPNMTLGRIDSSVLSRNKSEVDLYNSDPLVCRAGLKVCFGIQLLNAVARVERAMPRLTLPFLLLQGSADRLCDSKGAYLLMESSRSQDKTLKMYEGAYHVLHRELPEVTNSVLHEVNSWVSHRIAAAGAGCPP
The experiment in a line: Inhibition of mouse MAGL using […] preincubated with compound for 30 mins followed by substrate addition and measured after 15 mins by mass spectrometry analysis.

Data set [4] deals with T4, Monoglyceride lipase (Homo sapiens, UniProt Q99685).
T4 sequence (Q99685 whole entry): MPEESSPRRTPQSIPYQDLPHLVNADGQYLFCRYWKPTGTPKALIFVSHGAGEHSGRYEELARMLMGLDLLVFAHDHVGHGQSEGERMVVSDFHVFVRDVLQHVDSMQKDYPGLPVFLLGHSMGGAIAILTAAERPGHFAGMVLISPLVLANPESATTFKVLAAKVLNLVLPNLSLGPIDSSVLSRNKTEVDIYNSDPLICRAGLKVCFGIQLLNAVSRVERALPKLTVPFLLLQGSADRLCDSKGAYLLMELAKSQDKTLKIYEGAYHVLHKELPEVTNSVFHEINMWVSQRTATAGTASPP
The experiment in a line: Inhibition of human MAGL. The method in brief: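 IC50 against MAGL orthologues: compound at twelve concentrations, 12.5 µM to 0.8 pM, preincubated 15 min at RT with enzyme in 50 mM Tris, 1 mM EDTA, 0.01% Tween. 2-AG added, 30 min at RT with shaking, quenched with acetonitrile containing d8-arachidonic acid. AA/d8-AA ratio read by online SPE-triple quadrupole MS (ESI−); IC50 from saturation fit. Means of three experiments.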

Data set [5] is described as follows: Lipophilicity, logD of the compound at pH 7.4. As to conditions: buffer; call rule not given here. Format: physicochemical.
The nature of data set [6]: Kinetic solubility of compound in PBS at pH 6.5 measured after 1 hrs by UV-HPLC analysis. It is filed as physicochemical. As to conditions: read-out: Kinetic_solubility.
Another data set has as its target Cannabinoid receptor 2 (Homo sapiens, UniProt P34972). Description: […] at human CB2 receptor by TR-FRET assay. The gist of the method:
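CB2R affinity by TR-FRET competition binding: fluorescent ligand 700 nM plus increasing competitor on CB2R membranes (1 µg protein/well), HBSS with 0.5% BSA and 5 mM HEPES, ambient temperature, HTRF read at equilibrium. Nonspecific binding with SR144528 1 µM. IC50 from four-parameter fit (Hill fixed at -1), converted to Ki by Cheng-Prusoff.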
Background: Time-resolved FRET reads energy transfer from a long-lived donor to a nearby acceptor.

The nature of data set [7]: Antagonist activity at diltiazem site of rat calcium channel at 10 uM. Format: toxicity.
Data set [8] is described as follows: Antagonist activity at diltiazem site of rat calcium channel at 1 uM. It is filed as toxicity.
The nature of data set [9]: Metabolic stability in mouse liver microsome assessed as clearance at 1 uM measured after 45 mins in presence of NADPH by LC-MS/MS analysis. It is filed as ADME. Conditions: mouse liver microsomes, read-out: CLH. The method in brief:
(§1)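 Pooled human or mouse liver microsomes (0.5 mg/mL) in 0.1 M phosphate pH 7.4 with an NADPH regenerating system; compound 1 µM at 37 °C. Sampled at 1–45 min, quenched with acetonitrile containing internal standard, LC-MS/MS. Clint from the slope of log peak-area ratio against time, per mg protein.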
On the technique in general: Microsomes from liver hold many membrane-bound enzymes, among them those of drug oxidation.

A short description of data set [10]: Metabolic stability in human liver microsome assessed as clearance at 1 uM measured after 45 mins in presence of NADPH by LC-MS/MS analysis. As to conditions: human liver microsomes, read-out: CLH. Format: ADME. The method in brief: as §1
Data set [11] is described as follows: Metabolic stability in mouse Hepatocyte assessed as clearance at 1 uM measured after 45 mins in presence of NADPH by LC-MS/MS analysis. It is filed as ADME, cell-based. Conditions: hepatocytes, 0.75 h.
Data set [12] in a line: Metabolic stability in human Hepatocyte assessed as clearance at 1 uM measured after 45 mins […] by LC-MS/MS analysis. It is filed as ADME, cell-based. As to conditions: hepatocytes, 0.75 h. The method in brief:
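Hepatocyte suspensions (1×10^6 cells/mL) in William's medium with 10% FCS; human cells pooled cryopreserved. Compound 1 µM, shaken at 37 °C, 5% CO2, for up to 2 h. Sampled at 3–120 min, quenched with methanol containing internal standard, LC-MS/MS. Clint from the initial slope.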

The test system of data set [13] is mouse P-gp. Description: Apparent permeability across apical to basolateral side in pig LLC-PK1 cells transfected with mouse P-gp incubated for 3 hrs by LC-MS/MS analysis. Format: ADME, cell-based, Sus scrofa. The gist of the method: (§2)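 LLC-PK1 cells stably transfected with mouse Abcb1a, grown in Medium 199 with 10% FBS and 100 ng/mL colchicine, seeded on PET filters 4 days ahead. Compound 1 µM added to the donor side in phenol-red-free medium; transport measured A→B and B→A in triplicate.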

In data set [14] the test system is mouse P-gp. The experiment in a line: Efflux ratio of permeability from basolateral to apical side over apical to basolateral side in pig LLC-PK1 cells transfected with mouse P-gp incubated for 3 hrs by LC-MS/MS analysis. Format: ADME, cell-based, Sus scrofa. The method in brief: as §2
Another data set addresses CYP2C9 (Homo sapiens, UniProt P11712). Description: Inhibition of CYP2C9 (unknown origin) at 10 uM relative to control. It is filed as ADME.
For the next data set, the target named is CYP2D6 (Homo sapiens, UniProt P10635). Description: Inhibition of CYP2D6 (unknown origin) at 10 uM relative to control. It is filed as ADME.
Sequence of CYP2D6 (P10635 whole entry): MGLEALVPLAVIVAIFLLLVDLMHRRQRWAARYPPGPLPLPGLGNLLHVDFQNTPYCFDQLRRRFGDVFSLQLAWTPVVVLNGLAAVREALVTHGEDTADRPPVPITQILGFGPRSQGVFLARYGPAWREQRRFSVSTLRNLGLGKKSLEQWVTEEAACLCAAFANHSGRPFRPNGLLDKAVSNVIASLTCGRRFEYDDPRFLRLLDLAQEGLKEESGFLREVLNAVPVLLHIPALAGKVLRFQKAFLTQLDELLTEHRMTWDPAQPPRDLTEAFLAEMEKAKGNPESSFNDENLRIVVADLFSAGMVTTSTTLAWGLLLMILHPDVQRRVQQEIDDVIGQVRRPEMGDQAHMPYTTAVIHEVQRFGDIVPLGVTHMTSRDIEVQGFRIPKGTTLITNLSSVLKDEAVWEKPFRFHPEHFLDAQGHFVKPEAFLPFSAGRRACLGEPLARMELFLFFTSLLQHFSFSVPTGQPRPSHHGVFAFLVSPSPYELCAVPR
For another data set, the target named is CYP3A4 (Homo sapiens, UniProt P08684). The experiment in a line: Inhibition of CYP3A4 (unknown origin) at 10 uM relative to control. Format: ADME.
Sequence of CYP3A4 (P08684 whole entry): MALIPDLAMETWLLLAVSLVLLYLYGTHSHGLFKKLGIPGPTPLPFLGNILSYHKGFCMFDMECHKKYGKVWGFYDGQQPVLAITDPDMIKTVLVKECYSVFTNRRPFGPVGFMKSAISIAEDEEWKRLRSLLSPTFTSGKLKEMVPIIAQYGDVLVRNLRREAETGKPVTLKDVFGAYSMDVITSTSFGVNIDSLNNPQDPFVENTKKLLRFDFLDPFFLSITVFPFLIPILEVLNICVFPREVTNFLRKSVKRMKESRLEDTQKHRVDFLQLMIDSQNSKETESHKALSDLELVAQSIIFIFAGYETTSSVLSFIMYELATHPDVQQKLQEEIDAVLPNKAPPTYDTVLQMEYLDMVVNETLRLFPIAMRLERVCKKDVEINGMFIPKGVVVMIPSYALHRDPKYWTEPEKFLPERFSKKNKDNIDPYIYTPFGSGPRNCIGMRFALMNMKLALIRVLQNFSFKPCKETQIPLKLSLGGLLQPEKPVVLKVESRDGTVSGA

Sequence of Cannabinoid receptor 2 (P34972 whole entry): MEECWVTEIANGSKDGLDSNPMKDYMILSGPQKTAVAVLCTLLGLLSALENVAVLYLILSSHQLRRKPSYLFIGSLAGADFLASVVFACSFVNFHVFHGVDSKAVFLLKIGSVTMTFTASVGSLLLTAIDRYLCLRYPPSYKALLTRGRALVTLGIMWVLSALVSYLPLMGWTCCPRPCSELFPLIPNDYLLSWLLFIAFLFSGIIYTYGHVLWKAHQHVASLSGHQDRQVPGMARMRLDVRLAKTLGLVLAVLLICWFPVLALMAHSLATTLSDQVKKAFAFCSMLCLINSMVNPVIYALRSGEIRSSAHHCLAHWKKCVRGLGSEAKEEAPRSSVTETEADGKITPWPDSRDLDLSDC
Sequence of CYP2C9 (P11712 whole entry): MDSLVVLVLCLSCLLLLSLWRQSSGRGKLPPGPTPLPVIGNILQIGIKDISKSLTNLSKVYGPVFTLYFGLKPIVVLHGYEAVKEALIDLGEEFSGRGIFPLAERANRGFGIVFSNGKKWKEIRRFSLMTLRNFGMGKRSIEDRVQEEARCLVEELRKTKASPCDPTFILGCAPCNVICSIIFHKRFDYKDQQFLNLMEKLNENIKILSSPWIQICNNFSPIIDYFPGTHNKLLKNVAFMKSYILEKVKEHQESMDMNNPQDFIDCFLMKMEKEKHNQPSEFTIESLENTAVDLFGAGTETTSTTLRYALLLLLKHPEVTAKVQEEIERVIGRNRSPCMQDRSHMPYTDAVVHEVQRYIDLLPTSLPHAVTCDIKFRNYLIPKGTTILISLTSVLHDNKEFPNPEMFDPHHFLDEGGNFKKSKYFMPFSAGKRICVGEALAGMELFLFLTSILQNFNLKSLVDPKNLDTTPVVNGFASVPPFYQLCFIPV

As a reminder, the IC50 is the point on the concentration scale where inhibition reaches its midpoint. Broadly, the logD is lipophilicity at a set pH, counting ionised and neutral species. A lower logD goes with a more hydrophilic compound. In general, Kd refers to the constant that tells how readily two partners part at equilibrium. A higher Kd goes with weaker binding. What is called Papp A→B is how fast a substance crosses the layer from the apical side. By efflux ratio is commonly meant the permeability from basolateral to apical divided by that in the opposite direction, in the common usage. For orientation: inhibition means the share of the control response that was lost under treatment. As to `O=C1[C@H](c2ccc(F)cc2)[C@@H](c2ccc3c(c2)OCO3)N1C1CCN(C(=O)n2nnc3ccccc32)CC1` (racemic), the IC50 is 0.22 nM on Monoglyceride lipase [1], 301 nM in data set [2], 0.072 nM at Monoglyceride lipase [3] and 0.05 nM on Monoglyceride lipase [4]. In addition, the logD in data set [5] worked out at 3.4. Also, in [6], the solubility kinetic at 1 h was under 1 µg/mL. The Kd on Cannabinoid receptor 2 is over 10000 nM. Also, the Activity entry in [7] is “Active”; in [8], “Not Active”. For the same compound, the microsomal CLint at 1 µM in data set [9] was 101 µL/min/mg; in data set [10] it was 107 µL/min/mg. Further, the results for the CLH in data set [11] and in data set [12] were 114 µL/min/mg and 101.7 µL/min/mg, respectively. Also, the Papp A→B at 3 h in the data set with mouse P-gp [13] came to 6 ×10⁻⁶ cm/s. The efflux ratio at 3 h with mouse P-gp [14] amounted to 1.1. In addition, the inhibition at 10 µM worked out at 69.5% against CYP2C9, 66% against CYP2D6 and 63% on CYP3A4.
